Measured values: ChEMBL document CHEMBL2010644, “Evaluation and discovery of novel synthetic chalcone derivatives as anti-inflammatory agents” (J Med Chem, 2011)
The source made the active and inactive calls. The calls are words filed in the database; no cut-off is given here.

The compounds below were run on Peritoneal macrophage cell (assay: Antiinflammatory activity in ICR mouse primary peritoneal macrophages assessed as downregulation of LPS-induced COX-2 mRNA expression at 10 uM incubated for 2 hrs prior to LPS-challenge measured after 6 hrs by RT-qPCR analysis).
Assay type: functional, cell-based
Summary of the method: (§1)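 Macrophages pretreated 2 h with compound at 10 μM or vehicle, then LPS 0.5 μg/mL for 6 h. mRNA of TNF-α, IL-6, COX-2, IL-1β and IL-12 quantified by RT-qPCR, normalized to β-actin mRNA and expressed as ratio to DMSO. Mean ± SD of four to seven independent experiments.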

| Compound | Activity |
| --- | --- |
| COc1cc(C(=O)/C=C/c2ccc(N(C)C)cc2)cc(OC)c1OC | inactive |
| COc1ccc(/C=C/C(=O)c2ccc(OC)c(OC)c2)c(OC)c1 | Active |

The compounds below were run on Peritoneal macrophage cell (assay: Antiinflammatory activity in ICR mouse primary peritoneal macrophages assessed as downregulation of high glucose-induced TNFalpha mRNA expression at 10 uM incubated for 2 hrs prior to high glucose-challenge measured after 3 hrs by RT-qPCR analysis).
Assay type: functional, cell-based
Summary of the method: (§2)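 Peritoneal macrophages (1 × 10^6) pretreated with compound (10 μM) or DMSO for 2 h, then high glucose (25 mM) for 3 h. Low-glucose reference cells kept in RPMI-1640 with 5.5 mM glucose. TNF-α, IL-1β, IL-6 and IL-12 mRNA measured by RT-qPCR on whole-cell RNA. Mean ± SEM, three independent experiments run in duplicate.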

| Compound | Activity |
| --- | --- |
| COc1cc(C(=O)/C=C/c2ccc(N(C)C)cc2)cc(OC)c1OC | Active |
| COc1ccc(/C=C/C(=O)c2ccc(OC)c(OC)c2)c(OC)c1 | Active |

The compounds below were run on Peritoneal macrophage cell (assay: Antiinflammatory activity in ICR mouse primary peritoneal macrophages assessed as downregulation of LPS-induced TNF-alpha mRNA expression at 10 uM incubated for 2 hrs prior to LPS-challenge measured after 6 hrs by RT-qPCR analysis).
Assay type: functional, cell-based
Summary of the method: as §1

| Compound | Activity |
| --- | --- |
| COc1cc(C(=O)/C=C/c2ccc(N(C)C)cc2)cc(OC)c1OC | Active |
| COc1ccc(/C=C/C(=O)c2ccc(OC)c(OC)c2)c(OC)c1 | Active |

What follows are compounds tested on RAW264.7 (assay: Antiinflammatory activity in mouse RAW264.7 cells assessed as inhibition of LPS-induced TNFalpha production at 10 uM incubated for 2 hrs prior to LPS-challenge measured after 22 hrs by ELISA).
Assay type: functional, cell-based
Summary of the method: (§3)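 RAW264.7 cells grown in DMEM with 10% FBS at 37 °C, 5% CO2, plated at 1.2 × 10^6/plate overnight. Compound pretreatment 2 h (screen at 10 μM; dose-response at 2.5, 5.0, 10 μM), then LPS 0.5 μg/mL for 22 h. Medium TNF-α or IL-6 measured by ELISA, normalized to cell protein, expressed as % of LPS control; IC50 derived from dose series.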

| Compound | inhibition |
| --- | --- |
| COc1cc(C(=O)/C=C/c2ccc(N(C)C)cc2)cc(OC)c1OC | Active |
| COc1ccc(/C=C/C(=O)c2ccc(OC)c(OC)c2)c(OC)c1 | Active |

What follows are compounds tested on Peritoneal macrophage cell (assay: Antiinflammatory activity in ICR mouse primary peritoneal macrophages assessed as downregulation of LPS-induced IL-6 mRNA expression at 10 uM incubated for 2 hrs prior to LPS-challenge measured after 6 hrs by RT-qPCR analysis).
Assay type: functional, cell-based
Summary of the method: as §1

| Compound | Activity |
| --- | --- |
| COc1cc(C(=O)/C=C/c2ccc(N(C)C)cc2)cc(OC)c1OC | Active |
| COc1ccc(/C=C/C(=O)c2ccc(OC)c(OC)c2)c(OC)c1 | Active |

The compounds below were run on Peritoneal macrophage cell (assay: Antiinflammatory activity in ICR mouse primary peritoneal macrophages assessed as downregulation of high glucose-induced IL1beta mRNA expression at 10 uM incubated for 2 hrs prior to high glucose-challenge measured after 3 hrs by RT-qPCR analysis).
Assay type: functional, cell-based
Summary of the method: as §2

| Compound | Activity |
| --- | --- |
| COc1cc(C(=O)/C=C/c2ccc(N(C)C)cc2)cc(OC)c1OC | Active |
| COc1ccc(/C=C/C(=O)c2ccc(OC)c(OC)c2)c(OC)c1 | inactive |

These compounds were tested on RAW264.7 (assay: Antiinflammatory activity in mouse RAW264.7 cells assessed as inhibition of LPS-induced IL6 production at 10 uM incubated for 2 hrs prior to LPS-challenge measured after 22 hrs by ELISA).
Assay type: functional, cell-based
Summary of the method: as §3

| Compound | inhibition |
| --- | --- |
| COc1cc(C(=O)/C=C/c2ccc(N(C)C)cc2)cc(OC)c1OC | Active |
| COc1ccc(/C=C/C(=O)c2ccc(OC)c(OC)c2)c(OC)c1 | Active |

What follows are compounds tested on Peritoneal macrophage cell (assay: Antiinflammatory activity in ICR mouse primary peritoneal macrophages assessed as downregulation of high glucose-induced IL6 mRNA expression at 10 uM incubated for 2 hrs prior to high glucose-challenge measured after 3 hrs by RT-qPCR analysis).
Assay type: functional, cell-based
Summary of the method: as §2

| Compound | Activity |
| --- | --- |
| COc1cc(C(=O)/C=C/c2ccc(N(C)C)cc2)cc(OC)c1OC | inactive |
| COc1ccc(/C=C/C(=O)c2ccc(OC)c(OC)c2)c(OC)c1 | Active |

The compounds below were run on RAW264.7 (assay: Antiinflammatory activity in mouse RAW264.7 cells assessed as inhibition of LPS-induced TNFalpha production at 10 uM incubated for 2 hrs prior to LPS-challenge measured after 22 hrs by ELISA relative to control).
Assay type: functional
Summary of the method: as §3

| Compound | inhibition at 10 µM [%] |
| --- | --- |
| COc1cc(C(=O)/C=C/c2ccc(N(C)C)cc2)cc(OC)c1OC | 61.2 |

The compounds below were run against MAP kinase p38 (Mus musculus) (UniProt P47811+O08911+Q9WUI1+Q9Z1B7) (assay: Inhibition of LPS-induced p38 phosphorylation in ICR mouse primary peritoneal macrophages at 10 uM incubated for 2 hrs prior to LPS-challenge measured after 1 hr by Western blot analysis).
Summary of the method: (§4)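 Cells pretreated 2 h with DMSO or compound (10 μM in the single-concentration set; 2.5, 5.0, 10, 20 μM in the dose series), then LPS 0.5 μg/mL for 1 h. p-ERK, ERK, p-p38 and p38 detected by Western blot with actin loading control; optical density ratio reported. Mean ± SE, three independent experiments.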

| inhibition | Compound |
| --- | --- |
| Active | COc1cc(C(=O)/C=C/c2ccc(N(C)C)cc2)cc(OC)c1OC |
| Active | COc1ccc(/C=C/C(=O)c2ccc(OC)c(OC)c2)c(OC)c1 |

These compounds were tested on Peritoneal macrophage cell (assay: Antiinflammatory activity in ICR mouse primary peritoneal macrophages assessed as downregulation of LPS-induced IL-12 mRNA expression at 10 uM incubated for 2 hrs prior to LPS-challenge measured after 6 hrs by RT-qPCR analysis).
Assay type: functional, cell-based
Summary of the method: as §1

| Compound | Activity |
| --- | --- |
| COc1cc(C(=O)/C=C/c2ccc(N(C)C)cc2)cc(OC)c1OC | Active |
| COc1ccc(/C=C/C(=O)c2ccc(OC)c(OC)c2)c(OC)c1 | Active |

What follows are compounds tested on RAW264.7 (assay: Antiinflammatory activity in mouse RAW264.7 cells assessed as inhibition of LPS-induced IL6 production incubated for 2 hrs prior to LPS-challenge measured after 22 hrs by ELISA).
Assay type: functional, cell-based
Summary of the method: as §3

| IC50 [µM] | Compound | inhibition |
| --- | --- | --- |
| 6.88 | COc1cc(C(=O)/C=C/c2ccc(N(C)C)cc2)cc(OC)c1OC | Dose-dependent effect |
| 5.35 | COc1ccc(/C=C/C(=O)c2ccc(OC)c(OC)c2)c(OC)c1 | Dose-dependent effect |

Each compound was assayed on Peritoneal macrophage cell (assay: Antiinflammatory activity in ICR mouse primary peritoneal macrophages assessed as downregulation of LPS-induced IL-1beta mRNA expression at 10 uM incubated for 2 hrs prior to LPS-challenge measured after 6 hrs by RT-qPCR analysis).
Assay type: functional, cell-based
Summary of the method: as §1

| Compound | Activity |
| --- | --- |
| COc1cc(C(=O)/C=C/c2ccc(N(C)C)cc2)cc(OC)c1OC | inactive |
| COc1ccc(/C=C/C(=O)c2ccc(OC)c(OC)c2)c(OC)c1 | Active |

What follows are compounds tested on RAW264.7 (assay: Antiinflammatory activity in mouse RAW264.7 cells assessed as inhibition of LPS-induced TNFalpha production incubated for 2 hrs prior to LPS-challenge measured after 22 hrs by ELISA).
Assay type: functional, cell-based
Summary of the method: as §3

| IC50 [µM] | Compound | inhibition |
| --- | --- | --- |
| 2.9 | COc1cc(C(=O)/C=C/c2ccc(N(C)C)cc2)cc(OC)c1OC | Dose-dependent effect |
| 2.76 | COc1ccc(/C=C/C(=O)c2ccc(OC)c(OC)c2)c(OC)c1 | Dose-dependent effect |

Species on record: Mus musculus
Test: Inhibition of LPS-induced ERK phosphorylation in ICR mouse primary peritoneal macrophages at 10 uM incubated for 2 hrs prior to LPS-challenge measured after 1 hr by Western blot analysis
Summary of the method: as §4

| inhibition | Compound |
| --- | --- |
| Active | COc1cc(C(=O)/C=C/c2ccc(N(C)C)cc2)cc(OC)c1OC |
| Active | COc1ccc(/C=C/C(=O)c2ccc(OC)c(OC)c2)c(OC)c1 |

What follows are compounds tested on Peritoneal macrophage cell (assay: Antiinflammatory activity in ICR mouse primary peritoneal macrophages assessed as downregulation of high glucose-induced IL12 mRNA expression at 10 uM incubated for 2 hrs prior to high glucose-challenge measured after 3 hrs by RT-qPCR analysis).
Assay type: functional, cell-based
Summary of the method: as §2

| Compound | Activity |
| --- | --- |
| COc1cc(C(=O)/C=C/c2ccc(N(C)C)cc2)cc(OC)c1OC | Active |
| COc1ccc(/C=C/C(=O)c2ccc(OC)c(OC)c2)c(OC)c1 | Active |

These compounds were tested on RAW264.7 (assay: Antiinflammatory activity in mouse RAW264.7 cells assessed as inhibition of LPS-induced IL6 production at 10 uM incubated for 2 hrs prior to LPS-challenge measured after 22 hrs by ELISA relative to control).
Assay type: functional
Summary of the method: as §3

| Compound | inhibition at 10 µM [%] |
| --- | --- |
| COc1cc(C(=O)/C=C/c2ccc(N(C)C)cc2)cc(OC)c1OC | 73.4 |
